Screens: PubChem BioAssay, The Scripps Research Institute Molecular Screening Center
Tn7 DDE FP: DD(E)-Tn7 binding inhibition, primary FP screen; P02675; FP displacement of FITC-Tn7 peptide from fibrin DD(E); 0% = median of compound wells per plate; inhibition, % at 8.3 µM; actives 0.13% (n = 370,000);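 active = inhibition above the mean of compounds falling within the control limits plus 3 SD of them, cut at about 14% in these data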;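 note: 0% = plate median of compound wells and 100% = 10 µM Aha-Tn7 peptide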
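Measure: % inhibition scaled between sample-field median and high-control FP; Test system: human fibrin DD(E); Quantity: 2 µM final DD(E) protein; Doses: one dose, 8.3 µM nominal; Schedule: compound with protein 10 min, then 3 h after probe, room temperature; Detection: fluorescence polarization; Medium: Tris buffer with calcium and detergent, pH 7.8.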
DDE Tn6 FP inh: DD(E)-Tn6 binding inhibition, primary FP screen. P02675. Fibrin DD(E) TRITC-Tn6 fluorescence polarization displacement. inhibition, % at 8.3 µM. actives 0.21% (n = 370,000);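 active = inhibition above a per-campaign cutoff: mean of compounds within control limits plus 3 SD, cut at about 15% in these data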;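 note: 0% = median of all compound wells on the plate and 100% = blocking peptide control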
ASAP1 GAP inh: ASAP1 ArfGAP inhibition. Q9ULH1. ASAP1-stimulated ARF1 GTP hydrolysis, GDP FP detection. inhibition, % at 16.5 µM. AID 624377. actives 0.19% (n = 360,000); in the data active = inhibition above about 25%;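 note: 0% = vehicle with enzyme and substrate and 100% = no enzyme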
Target sequence (Q9ULH1 325-724 limits assumed): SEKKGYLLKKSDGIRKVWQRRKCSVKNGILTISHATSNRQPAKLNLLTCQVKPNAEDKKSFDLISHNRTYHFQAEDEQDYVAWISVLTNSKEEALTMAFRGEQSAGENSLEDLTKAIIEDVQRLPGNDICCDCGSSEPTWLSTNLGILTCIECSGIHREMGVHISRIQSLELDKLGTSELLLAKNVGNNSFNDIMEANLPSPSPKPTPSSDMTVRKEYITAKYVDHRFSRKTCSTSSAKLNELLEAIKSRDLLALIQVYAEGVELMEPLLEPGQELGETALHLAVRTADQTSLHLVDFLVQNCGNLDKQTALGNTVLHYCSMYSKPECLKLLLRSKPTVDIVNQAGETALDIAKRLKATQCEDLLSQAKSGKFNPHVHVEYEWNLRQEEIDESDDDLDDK
ARFGAP1 inhibitor: rat ARFGAP1 inhibition; Q62848; Arfgap1-stimulated ARF1 GTP hydrolysis, GDP FP detection; inhibition, % at 16.5 µM; actives 0.26% (n = 360,000); AID 651572;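 active = inhibition above a per-plate limit, mean inhibition of low control wells plus 3 SD, cut at about 25% in these data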;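 note: 0% = DMSO wells with enzyme and 100% = wells lacking Arfgap1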
Target sequence (Q62848 1-136 limits assumed): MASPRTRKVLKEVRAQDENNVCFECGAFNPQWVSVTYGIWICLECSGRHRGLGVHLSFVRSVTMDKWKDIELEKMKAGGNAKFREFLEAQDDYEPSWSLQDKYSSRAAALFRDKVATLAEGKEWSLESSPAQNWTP
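Replicates: Single well per compound | Assay system: Truncated rat Arfgap1 GAP domain | Control set: No-Arfgap1 wells (100%) versus DMSO full-reaction wells (0%) | Times: Enzyme reaction 120 min at 25 °C after 20 min preincubation | Reagent: Human ARF1(Δ1-17)-GTP substrate | Measured by: Tracer-displacement fluorescence polarization with EDTA stop, 620/688 nm | Measure: Percent inhibition of Arfgap1-stimulated GTP hydrolysis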
DDE Tn7 confirm: DD(E)-Tn7 binding inhibition, FP confirmation. shares compounds with Tn7 DDE FP. actives 5% (n = 460). FP displacement of TRITC-Tn7 peptide from DD(E); 0% set at plate's compound-well median. inhibition, % at 8.3 µM;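 active = inhibition above the campaign cutoff, the mean of compounds within control limits plus 3 SD, cut at about 14% in these data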;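 note: 100% = median FP of high control wells holding Aha-Tn7 inhibitor peptide; displacers lower polarization since freed probe rises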
Tn7 DDE ctr: counter-screen for inhibitors of Tn7 peptide binding to fibrin DD(E); shares compounds with Tn7 DDE FP; TRITC-Tn7 probe displacement, fluorescence polarization; inhibition, % at 8.3 µM; actives 3% (n = 460); AID 720633;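 active = inhibition above the cutoff, the mean of compounds lying between the control bounds plus 3 SD of those compounds, cut at about 17% in these data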;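 note: 0% = median of compound sample wells and 100% = excess unlabeled Aha-Tn7 peptide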
Starred values were filed as active, the others as inactive; . = not tested or not shown. Shown are actives, neighbours in structure and some others; about 0.74% of the full set was active somewhere.

SMILES	Tn7 DDE FP	DDE Tn6 FP inh	ASAP1 GAP inh	ARFGAP1 inhibitor	DDE Tn7 confirm	Tn7 DDE ctr
COc1ccc(NC(=S)N2CCN(Cc3ccccc3)CC2)c(OC)c1	14.7*	-2.7	-11.8	-6.3	4.0	6.4
Cc1ccc2nc(SCC(=O)Nc3ccc(C)c(Cl)c3)nc(=O)n2c1	-6.9	7.9	0.2	20.1	.	.
N#CC1=C(N)C(C#N)(C#N)[C@H](c2c(F)cccc2F)[C@H]2CC3(CC=C12)OCCO3	15.6*	-1.3	-0.2	14.2	-2.0	-10.4
C[C@@H]1CN([C@@H](C)CO)C(=O)CCCn2nncc2CO[C@H]1CN(C)S(=O)(=O)c1cn(C)cn1	-3.9	0.2	-4.9	0.8	.	.
C=CCN1C(=O)[C@@H](CC(=O)NCCCC)[C@]2(C(=O)OC)CCCCC=C12	-4.7	-3.4	.	.	.	.
CC(=O)N1CCN(C(=O)c2cc3ccccc3o2)CC1	4.2	-10.4	7.0	8.3	.	.
COc1ccccc1CNC(=O)C1=C(C)C(=O)OC12CCC(C)CC2 (centres undefined)	5.2	2.2	-6.5	-5.9	.	.
O=C(Cc1ccccc1)NNC(=O)Cc1ccccc1	6.5	-0.2	-9.3	-1.9	.	.
CN(C)c1ccc(/C=N/NC(=O)c2ccc(CN3CCOCC3)cc2)cc1Br	14.2*	-2.7	-5.0	-4.4	0.4	0.9
C#CCn1cc(/C=N/NC(=O)COc2cccc3cccnc23)c2ccccc21	14.2*	1.3	19.8	7.4	-4.5	-19.7
CCc1cc2c(nc1CC)CCCN2S(=O)(=O)c1ccccc1C	-1.4	1.1	-6.8	9.3	.	.
CCN1C(=O)[C@H]2[C@@H](c3ccc(C)cc3)N3C(=O)N(c4ccc(OC)cc4)C(=O)[C@@]3(C)[C@H]2C1=O	16.2*	1.2	-10.1	-4.8	-6.9	-13.4
COc1ccc(N2C(=O)CSC2c2cccc(OC)c2OC)cc1 (centres undefined)	13.9*	-4.4	13.7	9.2	-2.0	-8.7
c1coc(-c2nnc(SCc3cn4ccccc4n3)o2)c1	13.9*	0.5	-1.1	-10.5	-0.7	0.0
CCC(C)[C@H](NC(=O)N1CCC(C)CC1)C(=O)O (some centres undefined)	14.3*	8.1	-15.8	4.2	-3.1	-7.8
CN1CCN(c2nc(-c3ccccc3)nc(-c3ccc(F)cc3)c2C#N)CC1	-8.9	-1.7	-1.9	4.8	.	.
COCCN(C(=O)c1ccc(-c2ccc([N+](=O)[O-])cc2)o1)c1c(N)n(CC(C)C)c(=O)[nH]c1=O	14.2*	-0.3	-13.4	11.0	4.6	1.6
O=C(NS(=O)(=O)c1ccccc1[N+](=O)[O-])[C@H]1O[C@@H](n2ccc(=O)[nH]c2=O)[C@H](O)[C@@H]1O	3.2	0.6	1.0	-2.1	.	.
CSc1ccccc1NC(=O)COC(=O)c1cnc(C)cn1	14.2*	-2.4	2.2	-6.9	-1.4	-6.4
COc1cc2nc(Cl)nc(N3CCOCC3)c2cc1OC	-3.6	-2.4	-2.4	9.4	.	.
COc1ccccc1N(CC(=O)NCCSCc1ccccc1)S(C)(=O)=O	14.1*	2.4	9.1	-5.9	-1.7	-4.6
Cc1cc(C)nc(SCC(=O)Nc2ccc(S(=O)(=O)Nc3nccs3)cc2)n1	-1.6	4.1	4.8	1.4	.	.
Cc1ccc(OCCC(=O)OCC(=O)N2CCN(S(=O)(=O)c3ccc(Cl)cc3)CC2)cc1	14.7*	0.3	10.0	0.8	-4.3	-5.5
COC(=O)C(CC(C)C)N(Cc1ccc(Br)cc1)S(=O)(=O)CCl (centres undefined)	3.5	0.2	9.6	-5.1	.	.
C[C@H]1[C@H](c2ccccc2)Oc2cccc(NCCc3ccccc3)c2S(=O)(=O)N1Cc1cccc(F)c1	-8.9	-8.1	4.5	-1.2	.	.
CC(=O)Nc1ccc(NC(=O)CCCCCN2C(=O)c3ccccc3C2=O)cc1	13.9*	2.5	-0.4	-0.8	-4.6	-5.2
O=C(c1ccccc1)c1ccc2c(c1)OCCOCCOCCOCCO2	14.2*	10.1	-6.5	-2.7	-2.3	-5.5
N/C(=N\OC(=O)c1ccc2c(c1)OCO2)c1ccncc1	14.9*	-2.7	1.1	10.4	8.1	3.6
